Assay [1] deals with A549. The assay is described as follows: Antiproliferative activity against human A549 cells after 72 hrs by MTT assay. Type of assay: functional, cell-based. The conditions noted are these: A549, 72 h. Put shortly:
(§1)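 Cells seeded at 5000/well on day 0 in medium with 10% FBS, 2 mM L-glutamine, penicillin/streptomycin, 37 °C, 5% CO2. Compounds added at five 10-fold dilutions with DMSO ≤0.1%, then 72 h exposure. MTT absorbance converted to percentage growth versus untreated wells. IC50 by linear regression between bracketing concentrations. Quadruplicate points, three independent experiments.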

In assay [2] the test system is CFPAC-1. In words: Antiproliferative activity against human CFPAC-1 cells after 72 hrs by MTT assay. To be noted: CFPAC-1, 72 h. The format is functional, cell-based. Put shortly:
as §1
(In general: Tetrazolium assays rely on reduction of a dye to a coloured formazan, in cell work by metabolically active cells.)

For assay [3], the system named is HeLa. The assay is described as follows: Antiproliferative activity against human HeLa cells after 72 hrs by MTT assay. Type of assay: functional, cell-based. The gist of the method:
as §1

Assay [4] has as its system SW-620. The assay is described as follows: Antiproliferative activity against human SW620 cells after 72 hrs by MTT assay. Type of assay: functional, cell-based. To be noted: SW-620, 72 h. Put shortly:
as §1

Assay [5] deals with WI-38. In words: Antiproliferative activity against human WI38 cells after 72 hrs by MTT assay. Type of assay: cell-based. To be noted: WI-38, 72 h. The gist of the method: as §1
Assay [6] in a line: Selectivity ratio of IC50 for human A549 cells to IC50 for human SW620 cells. The format is functional.
Assay [7] can be described thus: Selectivity ratio of IC50 for human CFPAC-1 cells to IC50 for human SW620 cells. Type of assay: functional.
Assay [8] is described as follows: Selectivity ratio of IC50 for human HeLa cells to IC50 for human SW620 cells. Type of assay: functional.

Each structure is given as a SMILES string.

Regarding `Cl.Clc1ccc(Cn2cc(COc3ccc(-c4nc5cc(C6=NCCN6)ccc5[nH]4)cc3)nn2)cc1`, the half-inhibitory concentration (IC50) (as a rule, the midpoint of a concentration-inhibition curve) in assay [1] was found to be 9.34 µM; in assay [2], 6.82 µM; in assay [3] it was 5.06 µM; in assay [4], 0.05 µM; in assay [5], 5.77 µM. Moreover, the “Ratio IC50” value in assay [6], in assay [7] and in assay [8] was above 100 each time.
